Results reported in ChEMBL document CHEMBL1153560, “In vitro activities of doripenem and six comparator drugs against 423 aerobic and anaerobic bacterial isolates from infected diabetic foot wounds” (2008).
≈ marks a conversion by molar mass, not a printed value.

Assays:
Type in all cases: functional
Clostridium cadaveris = assay: Antibacterial activity against Clostridium cadaveris isolated from patient with diabetic foot infection after 44 to 48 hrs by agar dilution method
Summary of the method: (§1)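 CLSI M11-A7 agar dilution: serial twofold drug dilutions made on the test day and added to molten agar. Spots of 10^5 CFU were applied by replicator, with drug-free control plates inoculated before and after each set. Incubation was 44 to 48 h at 37°C in an anaerobic chamber. MIC was the lowest concentration giving no growth or a marked change in growth versus controls.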

Anaerococcus prevotii = assay: Antibacterial activity against Anaerococcus prevotii isolated from patient with diabetic foot infection after 44 to 48 hrs by agar dilution method; summary of the method: as §1
Parvimonas micra = assay: Antibacterial activity against Peptostreptococcus micros isolated from patient with diabetic foot infection after 44 to 48 hrs by agar dilution method; summary of the method: as §1
Escherichia coli = assay: Antibacterial activity against Escherichia coli isolated from patient with diabetic foot infection assessed as percent resistant isolates after 18 to 24 hrs by broth microdilution method
Summary of the method: (§2)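 Aerobes subcultured on Trypticase soy blood agar, then broth microdilution in cation-adjusted Mueller-Hinton broth. Trays prepared in-house with twofold dilutions and stored at −70°C. Overnight colonies suspended to about 5 × 10^5 CFU/ml final. Read after 18 to 24 h at 37°C. QC strains included S. aureus ATCC 29213 and E. coli ATCC 25922.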

Enterobacter cloacae = assay: Antibacterial activity against Enterobacter cloacae isolated from patient with diabetic foot infection assessed as percent resistant isolates after 18 to 24 hrs by broth microdilution method; summary of the method: as §2
Klebsiella pneumoniae = assay: Antibacterial activity against Klebsiella pneumoniae isolated from patient with diabetic foot infection assessed as percent resistant isolates after 18 to 24 hrs by broth microdilution method; summary of the method: as §2
Proteus mirabilis [1] = assay: Antibacterial activity against Proteus mirabilis isolated from patient with diabetic foot infection assessed as percent resistant isolates after 18 to 24 hrs by broth microdilution method; summary of the method: as §2
[2] = test system: Corynebacterium amycolatum; assay: Antibacterial activity against Corynebacterium amycolatum isolated from patient with diabetic foot infection assessed as percent resistant isolates after 48 hrs by broth microdilution method
Summary of the method: (§3)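 Isolates subcultured on Trypticase soy blood agar. Broth microdilution in cation-adjusted Mueller-Hinton broth with lysed horse blood, using in-house twofold dilution trays stored at −70°C. Inoculum from overnight colonies at about 5 × 10^5 CFU/ml final. Read after 18 to 24 h at 37°C, up to 48 h for some Corynebacterium strains.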

[3] = test system: Corynebacterium urealyticum; assay: Antibacterial activity against Corynebacterium urealyticum isolated from patient with diabetic foot infection assessed as percent resistant isolates after 48 hrs by broth microdilution method; summary of the method: as §3
Bacteroides caccae [4] = assay: Antibacterial activity against Bacteroides caccae isolated from patient with diabetic foot infection after 44 to 48 hrs by agar dilution method; summary of the method: as §1
Bacteroides stercoris = assay: Antibacterial activity against Bacteroides stercoris isolated from patient with diabetic foot infection after 44 to 48 hrs by agar dilution method; summary of the method: as §1
[5] = test system: Streptococcus dysgalactiae subsp. equisimilis; assay: Antibacterial activity against Streptococcus dysgalactiae subsp. equisimilis isolated from patient with diabetic foot infection assessed as percent resistant isolates after 18 to 24 hrs by broth microdilution method
Summary of the method: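 Streptococci subcultured on Trypticase soy blood agar and tested by broth microdilution in cation-adjusted Mueller-Hinton broth with lysed horse blood. In-house twofold dilution trays stored at −70°C. About 5 × 10^5 CFU/ml final inoculum from overnight colonies. Read after 18 to 24 h at 37°C.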

Bacteroides caccae [6] = assay: Antibacterial activity against Bacteroides caccae isolated from patient with diabetic foot infection assessed as percent resistant isolates after 44 to 48 hrs by agar dilution method
Summary of the method: (§4)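 Agar dilution per CLSI M11-A7. Twofold drug dilutions made on the test day and added to molten agar. Replicator-applied inoculum of 10^5 CFU/spot. Drug-free control plates inoculated before and after each drug set. Incubation at 37°C for 44 to 48 h, anaerobic chamber. MIC taken as the lowest concentration giving no growth or a marked change in growth versus controls.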

Bacteroides ovatus = assay: Antibacterial activity against Bacteroides ovatus isolated from patient with diabetic foot infection assessed as percent resistant isolates after 44 to 48 hrs by agar dilution method; summary of the method: as §4
Phocaeicola vulgatus [7] = assay: Antibacterial activity against Bacteroides vulgatus isolated from patient with diabetic foot infection after 44 to 48 hrs by agar dilution method; summary of the method: as §1
Porphyromonas somerae = assay: Antibacterial activity against Porphyromonas somerae isolated from patient with diabetic foot infection after 44 to 48 hrs by agar dilution method; summary of the method: as §1
Bacteroides uniformis = assay: Antibacterial activity against Bacteroides uniformis isolated from patient with diabetic foot infection assessed as percent resistant isolates after 44 to 48 hrs by agar dilution method; summary of the method: as §4
Phocaeicola vulgatus [8] = assay: Antibacterial activity against Bacteroides vulgatus isolated from patient with diabetic foot infection assessed as percent resistant isolates after 44 to 48 hrs by agar dilution method; summary of the method: as §4
[9] = test system: Parabacteroides distasonis; assay: Antibacterial activity against Parabacteroides distasonis isolated from patient with diabetic foot infection assessed as percent resistant isolates after 44 to 48 hrs by agar dilution method; summary of the method: as §4
Parabacteroides merdae = assay: Antibacterial activity against Parabacteroides merdae isolated from patient with diabetic foot infection assessed as percent resistant isolates after 44 to 48 hrs by agar dilution method; summary of the method: as §4
Proteus mirabilis [10] = assay: Antibacterial activity against Proteus mirabilis isolated from patient with diabetic foot infection after 18 to 24 hrs by broth microdilution method
Summary of the method: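 Isolates were subcultured on Trypticase soy blood agar and tested by broth microdilution in cation-adjusted Mueller-Hinton broth. In-house trays of twofold drug dilutions were stored at −70°C. Overnight colonies gave a final inoculum of about 5 × 10^5 CFU/ml. Plates were read after 18 to 24 h at 37°C.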

[11] = test system: Corynebacterium minutissimum; assay: Antibacterial activity against Corynebacterium minutissimum isolated from patient with diabetic foot infection after 48 hrs by broth microdilution method
Summary of the method: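 Isolates were subcultured on Trypticase soy blood agar. Broth microdilution used cation-adjusted Mueller-Hinton broth with lysed horse blood, in-house trays of twofold drug dilutions stored at −70°C. Colonies from overnight growth gave a final inoculum of about 5 × 10^5 CFU/ml. Trays were read after 18 to 24 h at 37°C, up to 48 h for some strains.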

Staphylococcus aureus = assay: Antibacterial activity against methicillin-sensitive Staphylococcus aureus isolated from patient with diabetic foot infection after 18 to 24 hrs by broth microdilution method
Summary of the method: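 Subcultured on Trypticase soy blood agar, then broth microdilution in cation-adjusted Mueller-Hinton broth. Trays were made in-house with serial twofold drug dilutions and stored at −70°C. Inoculum was colonies from overnight growth, final approximately 5 × 10^5 CFU/ml. MIC was read after 18 to 24 h at 37°C. QC strains: S. aureus ATCC 29213 and E. coli ATCC 25922.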

[12] = test system: Enterocloster clostridioformis; assay: Antibacterial activity against Clostridium clostridioforme isolated from patient with diabetic foot infection assessed as percent resistant isolates after 44 to 48 hrs by agar dilution method; summary of the method: as §4
Lacrimispora sphenoides = assay: Antibacterial activity against Clostridium sphenoides isolated from patient with diabetic foot infection assessed as percent resistant isolates after 44 to 48 hrs by agar dilution method; summary of the method: as §4
Finegoldia magna = assay: Antibacterial activity against Finegoldia magna isolated from patient with diabetic foot infection assessed as percent resistant isolates after 44 to 48 hrs by agar dilution method; summary of the method: as §4

| SMILES | MIC50 (Clostridium cadaveris) | MIC90 (Clostridium cadaveris) | MIC50 (Anaerococcus prevotii) | MIC90 (Anaerococcus prevotii) | MIC50 (Parvimonas micra) | MIC90 (Parvimonas micra) | MIC50 (Bacteroides caccae [4]) | MIC90 (Bacteroides caccae [4]) | MIC50 (Bacteroides stercoris) | MIC90 (Bacteroides stercoris) | Activity (Bacteroides caccae [6]) | Activity (Bacteroides ovatus) | MIC50 (Phocaeicola vulgatus [7]) | MIC90 (Phocaeicola vulgatus [7]) | MIC50 (Porphyromonas somerae) | MIC90 (Porphyromonas somerae) | Activity (Bacteroides uniformis) | Activity (Phocaeicola vulgatus [8]) | Activity [9] | Activity (Parabacteroides merdae) | also measured |
| --- | --- | --- | --- | --- | --- | --- | --- | --- | --- | --- | --- | --- | --- | --- | --- | --- | --- | --- | --- | --- | --- |
| C[C@@H](O)[C@H]1C(=O)N2C(C(=O)O)=C(SCCNC=N)C[C@H]12 [IMIPENEM ANHYDROUS] | 0.25 µg/mL (≈ 0.835 µM) | 2 µg/mL (≈ 6.68 µM) | ≤ 0.015 µg/mL | 0.03 µg/mL (≈ 0.1 µM) | 0.03 µg/mL (≈ 0.1 µM) | 0.06 µg/mL (≈ 0.2 µM) | 0.5 µg/mL (≈ 1.67 µM) | 1 µg/mL (≈ 3.34 µM) | 0.5 µg/mL (≈ 1.67 µM) | 1 µg/mL (≈ 3.34 µM) | 0% | 0% | 0.5 µg/mL (≈ 1.67 µM) | 1 µg/mL (≈ 3.34 µM) | < 0.015 µg/mL | ≤ 0.015 µg/mL | 0% | 0% | 0% | 0% | Activity (Escherichia coli): 0%; Activity (Enterobacter cloacae): 0%; Activity (Klebsiella pneumoniae): 0%; Activity (Proteus mirabilis [1]): 0%; Activity [2]: 7%; Activity [3]: 30%; Activity [5]: 0%; MIC50 (Proteus mirabilis [10]): 0.5 µg/mL (≈ 1.67 µM); MIC90 (Proteus mirabilis [10]): 4 µg/mL (≈ 13.4 µM); MIC50 [11]: 0.25 µg/mL (≈ 0.835 µM); MIC90 [11]: 32 µg/mL (≈ 107 µM); MIC50 (Staphylococcus aureus): ≤ 0.015 µg/mL; MIC90 (Staphylococcus aureus): 0.03 µg/mL (≈ 0.1 µM); Activity [12]: 0%; Activity (Lacrimispora sphenoides): 0%; Activity (Finegoldia magna): 0% |
| C[C@@H](O)[C@H]1C(=O)N2C(C(=O)O)=C(S[C@@H]3CN[C@H](C(=O)N(C)C)C3)[C@H](C)[C@H]12 [MEROPENEM] | 0.06 µg/mL (≈ 0.156 µM) | 1 µg/mL (≈ 2.61 µM) | 0.03 µg/mL (≈ 0.0782 µM) | 0.125 µg/mL (≈ 0.326 µM) | 0.125 µg/mL (≈ 0.326 µM) | 0.25 µg/mL (≈ 0.652 µM) | 0.25 µg/mL (≈ 0.652 µM) | 1 µg/mL (≈ 2.61 µM) | 0.25 µg/mL (≈ 0.652 µM) | 1 µg/mL (≈ 2.61 µM) | 0% | 0% | 0.25 µg/mL (≈ 0.652 µM) | 1 µg/mL (≈ 2.61 µM) | ≤ 0.015 µg/mL | ≤ 0.015 µg/mL | 0% | 0% | 0% | 0% | Activity (Escherichia coli): 0%; Activity (Enterobacter cloacae): 0%; Activity (Klebsiella pneumoniae): 0%; Activity (Proteus mirabilis [1]): 0%; Activity [2]: 7%; Activity [3]: 20%; Activity [5]: 0%; MIC50 (Proteus mirabilis [10]): 0.06 µg/mL (≈ 0.156 µM); MIC90 (Proteus mirabilis [10]): 0.125 µg/mL (≈ 0.326 µM); MIC50 [11]: 1 µg/mL (≈ 2.61 µM); MIC90 [11]: 16 µg/mL (≈ 41.7 µM); MIC50 (Staphylococcus aureus): 0.06 µg/mL (≈ 0.156 µM); MIC90 (Staphylococcus aureus): 0.125 µg/mL (≈ 0.326 µM); Activity [12]: 0%; Activity (Lacrimispora sphenoides): 0%; Activity (Finegoldia magna): 0% |
| Cc1ncc([N+](=O)[O-])n1CCO [METRONIDAZOLE] | 0.125 µg/mL (≈ 0.73 µM) | 0.25 µg/mL (≈ 1.46 µM) | 0.5 µg/mL (≈ 2.92 µM) | 1 µg/mL (≈ 5.84 µM) | 0.25 µg/mL (≈ 1.46 µM) | 1 µg/mL (≈ 5.84 µM) | 0.5 µg/mL (≈ 2.92 µM) | 1 µg/mL (≈ 5.84 µM) | 0.5 µg/mL (≈ 2.92 µM) | 1 µg/mL (≈ 5.84 µM) | 0% | 0% | 0.5 µg/mL (≈ 2.92 µM) | 1 µg/mL (≈ 5.84 µM) | 0.05 µg/mL (≈ 0.292 µM) | 0.25 µg/mL (≈ 1.46 µM) | 0% | 0% | 0% | 0% | Activity [12]: 0%; Activity (Lacrimispora sphenoides): 0%; Activity (Finegoldia magna): 0% |
